Measurements from ChEMBL document CHEMBL2029266, “Discovery and evaluation of selective N-type calcium channel blockers: 6-unsubstituted-1,4-dihydropyridine-5-carboxylic acid derivatives” (Bioorg Med Chem Lett, 2012).

Tests used:
[1] = target: Voltage-dependent N-type calcium channel subunit alpha-1B (Homo sapiens, UniProt Q00975); assay: Inhibition of N-type voltage-dependent calcium channel CaV2.2 in human IMR32 cells assessed as inhibition of KCl-induced increase in intracellular calcium concentration preincubated for 4 to 5 mins before KCl challenge; format: cell-based, IMR-32
Chain of Voltage-dependent N-type calcium channel subunit alpha-1B (Q00975 whole entry): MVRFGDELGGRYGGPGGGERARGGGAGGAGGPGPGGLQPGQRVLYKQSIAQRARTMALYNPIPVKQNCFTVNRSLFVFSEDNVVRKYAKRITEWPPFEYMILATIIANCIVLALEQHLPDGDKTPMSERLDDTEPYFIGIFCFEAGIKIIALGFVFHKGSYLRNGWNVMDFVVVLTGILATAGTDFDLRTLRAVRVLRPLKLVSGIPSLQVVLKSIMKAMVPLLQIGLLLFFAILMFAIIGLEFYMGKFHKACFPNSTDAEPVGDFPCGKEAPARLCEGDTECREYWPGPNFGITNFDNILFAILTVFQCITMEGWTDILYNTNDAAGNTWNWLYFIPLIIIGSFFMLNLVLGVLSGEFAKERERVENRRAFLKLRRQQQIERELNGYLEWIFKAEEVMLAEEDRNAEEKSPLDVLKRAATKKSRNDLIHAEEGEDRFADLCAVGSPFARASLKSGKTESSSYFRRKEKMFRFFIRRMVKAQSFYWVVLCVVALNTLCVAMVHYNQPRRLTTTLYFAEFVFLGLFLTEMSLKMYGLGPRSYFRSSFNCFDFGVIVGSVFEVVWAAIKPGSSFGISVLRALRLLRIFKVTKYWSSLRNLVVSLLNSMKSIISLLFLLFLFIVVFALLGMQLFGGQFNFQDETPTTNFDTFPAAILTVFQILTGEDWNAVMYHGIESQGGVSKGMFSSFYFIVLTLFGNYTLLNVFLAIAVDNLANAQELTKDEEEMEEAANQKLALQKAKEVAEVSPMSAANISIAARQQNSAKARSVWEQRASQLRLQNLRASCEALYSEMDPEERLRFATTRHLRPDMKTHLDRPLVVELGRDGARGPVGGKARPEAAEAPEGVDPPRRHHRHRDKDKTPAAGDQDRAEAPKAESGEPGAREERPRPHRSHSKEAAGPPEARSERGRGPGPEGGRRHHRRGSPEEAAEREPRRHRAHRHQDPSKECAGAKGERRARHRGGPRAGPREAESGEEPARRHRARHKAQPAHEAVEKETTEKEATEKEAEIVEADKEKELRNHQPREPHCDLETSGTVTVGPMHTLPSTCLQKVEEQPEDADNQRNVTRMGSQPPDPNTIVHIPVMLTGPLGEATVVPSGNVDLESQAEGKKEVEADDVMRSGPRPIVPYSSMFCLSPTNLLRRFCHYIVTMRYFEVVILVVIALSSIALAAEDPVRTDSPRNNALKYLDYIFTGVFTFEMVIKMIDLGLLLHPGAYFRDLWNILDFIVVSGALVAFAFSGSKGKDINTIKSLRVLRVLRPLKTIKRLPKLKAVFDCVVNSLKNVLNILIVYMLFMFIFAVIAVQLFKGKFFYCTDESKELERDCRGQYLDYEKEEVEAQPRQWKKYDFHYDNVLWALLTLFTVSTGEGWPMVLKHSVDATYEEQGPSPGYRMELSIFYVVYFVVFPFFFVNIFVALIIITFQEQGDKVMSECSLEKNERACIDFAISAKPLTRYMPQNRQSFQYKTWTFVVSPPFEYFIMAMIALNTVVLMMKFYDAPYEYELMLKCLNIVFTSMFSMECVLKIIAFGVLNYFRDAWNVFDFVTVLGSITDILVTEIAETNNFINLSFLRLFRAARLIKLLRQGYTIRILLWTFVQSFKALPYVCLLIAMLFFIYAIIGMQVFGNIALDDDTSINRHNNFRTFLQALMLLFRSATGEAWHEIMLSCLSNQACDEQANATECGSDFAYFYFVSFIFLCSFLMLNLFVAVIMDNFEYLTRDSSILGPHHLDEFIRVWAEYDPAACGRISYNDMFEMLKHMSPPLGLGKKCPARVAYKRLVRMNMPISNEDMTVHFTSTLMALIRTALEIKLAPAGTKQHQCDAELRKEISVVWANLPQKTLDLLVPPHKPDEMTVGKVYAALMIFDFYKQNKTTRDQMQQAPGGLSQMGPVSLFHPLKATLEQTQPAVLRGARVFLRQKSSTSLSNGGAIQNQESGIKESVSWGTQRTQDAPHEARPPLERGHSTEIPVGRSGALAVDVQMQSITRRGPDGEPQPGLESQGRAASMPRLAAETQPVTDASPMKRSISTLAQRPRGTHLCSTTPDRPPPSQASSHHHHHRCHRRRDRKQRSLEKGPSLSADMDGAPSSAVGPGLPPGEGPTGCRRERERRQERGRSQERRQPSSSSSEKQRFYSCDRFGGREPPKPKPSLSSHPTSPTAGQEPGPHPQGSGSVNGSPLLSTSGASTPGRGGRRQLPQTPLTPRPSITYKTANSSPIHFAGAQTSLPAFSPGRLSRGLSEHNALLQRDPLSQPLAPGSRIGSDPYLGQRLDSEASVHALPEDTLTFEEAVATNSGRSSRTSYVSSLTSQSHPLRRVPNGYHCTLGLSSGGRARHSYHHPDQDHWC
In short: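 IMR-32 cells on poly-L-lysine/collagen dishes, differentiated with 1 mM dibutyl-cAMP and 2.5 µM bromodeoxyuridine for 10–14 days. Loaded with 2.5 µM fura-2/AM, 37 °C, 30 min. HEPES recording medium with 1 µM nifedipine throughout. Calcium rise evoked by 60 mM KCl for 6 s, repeated every 5 min. Compound at 0.1, 1 or 10 µM; IC50 from ≥2 independent experiments.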

[2] = target: T1, Voltage-gated L-type calcium channel (Rattus norvegicus, UniProt P22002+Q02485+P27732); assay: Inhibition of L-type voltage-dependent calcium channel in Sprague-Dawley rat aorta by Magnus method; format: tissue-based
In short: (§1)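 Rat aortic ring in organ bath, Tyrode's solution pH 7.4, 37 °C, 95% O2/5% CO2. Equilibrated 1 h at 2 g resting tension. Then exposed to high-K+ Tyrode (50 mM KCl replacing NaCl) and to normal Tyrode, 45 min each. Activity reported as inhibition or IC50.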

[3] = target: L-type voltage-dependent calcium channel (Rattus norvegicus, UniProt P22002+P27732+Q02485); assay: (§2) Inhibition of L-type voltage-dependent calcium channel in Sprague-Dawley rat aorta at 10 uM by Magnus method; format: tissue-based; details: Sprague-Dawley, isolated rat aorta; in short: as §1
[4] = target: T1, Voltage-gated L-type calcium channel; assay: as §2; format: tissue-based; details: 10 µM; in short: as §1
Rattus norvegicus [5] = assay: Analgesic activity in Sprague-Dawley rat assessed as inhibition of formalin-induced pain at 3 mg/kg, po; format: functional
In short: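 Rats received formalin by footpad injection, and phase II pain responses were scored. Compound given orally. Inhibition is expressed as % versus the control group, n = 5.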

Rattus norvegicus [6] = assay: Analgesic activity in Sprague-Dawley rat assessed as inhibition of formalin-induced pain at 100 mg/kg, po; format: functional
In short: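 Formalin injected into the rat footpad; phase II pain responses scored after oral dosing. Read-out is % inhibition relative to the control group, n = 3 animals at this dose.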

O=C(O)C1=CNC=C(C(=O)OC/C=C/c2ccccc2)C1c1cccc(Cl)c1 (centres undefined)
IC50 [1]: 1600 nM
IC50 [2]: 9100 nM

O=C(O)C1=CNC=C(C(=O)OC/C=C/c2ccccc2)C1c1cccc(C(F)(F)F)c1 (centres undefined)
IC50 [1]: 1200 nM
inhibition at 10 µM [3]: 40%

COC(OC)C1=C(C(=O)OC/C=C/c2ccccc2)C(c2cc(Cl)cc(Cl)c2)C(C(=O)O)=CN1 (centres undefined)
IC50 [1]: 1000 nM
inhibition at 10 µM [3]: 4%

COc1ccc(C2C(C(=O)O)=CNC(C(OC)OC)=C2C(=O)OC/C=C/c2ccccc2)cc1Cl (centres undefined)
IC50 [1]: 1500 nM
inhibition at 10 µM [3]: 26%

O=C(O)C1=CNC=C(C(=O)OC/C=C/c2ccccc2)C1c1ccc(Cl)cc1 (centres undefined)
IC50 [1]: 1200 nM
inhibition at 10 µM [3]: 16%

O=C(O)C1=CNC=C(C(=O)OC/C=C/c2ccccc2)C1c1ccc(Cl)c(Cl)c1 (centres undefined)
IC50 [1]: 750 nM
inhibition at 10 µM [3]: 41%

COC(OC)C1=C(C(=O)OC/C=C/c2ccccc2)C(c2cccc(Cl)c2)C(C(=O)O)=C(C)N1 (centres undefined)
IC50 [1]: 3000 nM

COc1c(Cl)cc(C2C(C(=O)O)=CNC=C2C(=O)OC/C=C/c2ccccc2)cc1Cl (stereo in doubt; (-)-3f)
IC50 [1]: 840 nM
inhibition (INH) [4]: 28%

COC(OC)C1=C(C(=O)OC/C=C/c2ccccc2)C(c2ccc(Cl)cc2)C(C(=O)O)=CN1 (centres undefined)
IC50 [1]: 1100 nM
inhibition at 10 µM [3]: 7.9%

COC(OC)C1=C(C(=O)OC/C=C/c2ccccc2)C(c2ccc(Cl)c(Cl)c2)C(C(=O)O)=CN1 (centres undefined)
IC50 [1]: 520 nM
inhibition at 10 µM [3]: 31%

COc1c(Cl)cc(C2C(C(=O)O)=CNC=C2C(=O)OC/C=C/c2ccccc2)cc1Cl (single isomer, unassigned; (+))
IC50 [1]: 720 nM
inhibition (INH) [4]: 6.5%
IC50 [2]: 44000 nM
inhibition in vivo at 3 mg/kg (Rattus norvegicus [5]): 35%

COc1c(Cl)cc(C2C(C(=O)O)=CNC(C(OC)OC)=C2C(=O)OC/C=C/c2ccccc2)cc1Cl (centres undefined)
IC50 [1]: 1200 nM
inhibition at 10 µM [3]: 20%

COc1c(Cl)cc(C2C(C(=O)O)=CNC=C2C(=O)OC/C=C/c2ccccc2)cc1Cl (stereo in doubt; 3f)
IC50 [1]: 580 nM
inhibition (INH) [4]: 19%

COC(OC)C1=C(C(=O)OC/C=C/c2ccccc2)C(c2cccc(C(F)(F)F)c2)C(C(=O)O)=CN1 (centres undefined)
IC50 [1]: 1100 nM
inhibition at 10 µM [3]: 17%

COc1ccc(C2C(C(=O)O)=CNC=C2C(=O)OC/C=C/c2ccccc2)cc1Cl (centres undefined)
IC50 [1]: 1300 nM
inhibition at 10 µM [3]: 15%

COC(OC)C1=C(C(=O)OC/C=C/c2ccccc2)C(c2cccc(Cl)c2)C(C(=O)O)=CN1 (centres undefined)
IC50 [1]: 1100 nM
inhibition at 10 µM [3]: 44%

NCC1(CC(=O)O)CCCCC1 [GABAPENTIN]
inhibition in vivo at 100 mg/kg (Rattus norvegicus [6]): 33%
